# In the library only some 4.6% were active in any assay of this set; here they are far more common.
# TAAR1 ag: human TAAR1 agonists, primary screen, Fluo-8 calcium fluorescence, CHO RD-HGA16 cells | Trace amine-associated receptor 1 (Homo sapiens), Q96RJ0 | vehicle wells 0%, saturating PEA agonist 100% | activation, % at 3 µM | 0.99% of 360,000 active;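 active = activation above the mean activation of all test compounds in the run plus 3 SD, cut at about 38% in these data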
# Target sequence (Q96RJ0 whole entry, looked up): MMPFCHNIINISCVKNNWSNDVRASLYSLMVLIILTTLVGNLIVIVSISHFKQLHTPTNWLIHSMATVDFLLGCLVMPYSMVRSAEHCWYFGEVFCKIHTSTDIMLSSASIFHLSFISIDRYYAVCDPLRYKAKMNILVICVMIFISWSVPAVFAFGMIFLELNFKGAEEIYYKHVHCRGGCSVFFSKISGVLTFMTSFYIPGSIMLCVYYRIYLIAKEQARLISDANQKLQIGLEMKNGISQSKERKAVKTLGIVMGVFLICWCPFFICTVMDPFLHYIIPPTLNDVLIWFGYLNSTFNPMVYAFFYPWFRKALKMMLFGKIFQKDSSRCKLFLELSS
#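 Signal – calcium-sensitive Fluo-8 signal, excitation 470-495, emission 515-575 nm · System – RD-HGA16 (CHO) cells co-expressing Gα16 and hTAAR1 · Incubation – 17-24 h seeding, 75 min 37 °C dye, 30 min RT · Compound dosing – 3 µM single concentration · Repeats – no replicates (n 1)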
# OX1R antag-1: antagonists of human orexin 1 receptor (OX1R) | Orexin/Hypocretin receptor type 1 (Homo sapiens), O43613 | inhibition, % at 6.6 µM | OX1R-expressing cells, FRET antagonist read-out | 1.8% of 330,000 active; in the data active = inhibition mostly above about 38%, no sharp cut-off; inactive = mostly below about 40%;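 also: 0% = agonist challenge alone and 100% = reference antagonist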
# CHO parental Ca: ATP-evoked calcium signal inhibitors, parental CHO, primary screen, counter-screen for OX1R antagonist project, cell-based, fluorescence, Fluo-8 calcium dye | 0.63% of 330,000 active | AID 463079, 2010 | inhibition, % at 5.6 µM | parental CHO-K1, ATP-induced calcium, Fluo-8 fluorescence;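 active = inhibition above that plate's mean sample inhibition plus 3 SD, cut at about 26% in these data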;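 also: 0% = ATP-challenged DMSO wells and 100% = DMSO wells without ATP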
#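 Measured by: calcium-sensitive Fluo-8 fluorescence / Test system: CHO parental line / Controls: ATP-challenged DMSO wells low, unchallenged DMSO wells high / Measure: % inhibition / Compound: single nominal dose of 5.6 µM per compound / Replicates: single well per compound, no replicates / Reagent: ATP as calcium-mobilizing challenge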
# TAAR1 antagonist: human TAAR1 antagonists, primary screen, Fluo-8 calcium fluorescence, CHO RD-HGA16 cells; 1.5% of 360,000 active; AID 624466, 2012; inhibition, % at 3 µM; Trace amine-associated receptor 1 (Homo sapiens), Q96RJ0; antagonist;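 active = inhibition above a per-plate cutoff, the mean inhibition of test compounds on that plate plus 3 SD, cut at about 49% in these data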;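 also: 0% = DMSO plus EC80 beta-PEA response and 100% = DMSO alone without agonist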
#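 Test system: CHO RD-HGA16 cells bearing hTAAR1 | Reagent: β-PEA, EC80 | Compound dosing: 3 µM, single point | Schedule: Dye loading 75 min at 37 °C, then 30 min room temperature | Signal: Calcium fluorescence with Fluo-8 | Evaluation: Percent inhibition of PEA-evoked calcium signal, max/basal emission ratio | Control set: DMSO-only wells and EC80 β-PEA-stimulated wells | Repeats: Singlicate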
# GPR7 antag: GPR7 receptor antagonists, primary screen, cell-based, fluorescence, single concentration; 1.1% of 290,000 active; inhibition, % at 4.4 µM; GPR7-expressing cells, fluorescence antagonist assay; Neuropeptides B/W receptor type 1 (Homo sapiens), P48145; in the data active = inhibition above about 16%, passing the limit was not always enough;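 also: cells stimulated with the agonist NPW; 0% = agonist with vehicle and 100% = vehicle without agonist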
# Target sequence (P48145 whole entry, looked up): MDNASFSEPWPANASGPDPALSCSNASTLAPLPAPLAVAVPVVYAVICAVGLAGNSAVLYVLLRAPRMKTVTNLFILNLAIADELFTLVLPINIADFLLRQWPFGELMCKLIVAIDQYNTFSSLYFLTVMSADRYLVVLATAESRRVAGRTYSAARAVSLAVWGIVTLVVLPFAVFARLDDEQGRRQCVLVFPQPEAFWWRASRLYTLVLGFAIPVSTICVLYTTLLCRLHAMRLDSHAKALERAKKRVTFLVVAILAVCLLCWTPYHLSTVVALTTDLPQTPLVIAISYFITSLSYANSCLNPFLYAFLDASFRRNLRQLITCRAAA
# OX1R antag-2: OX1R (HCRTR1) antagonists, primary screen, fluorescence, CHO/OX1R cells, Fluo-8 calcium, orexin A. inhibition, % at 5 µM. 0.43% of 330,000 active. AID 434989, 2010. Fluo-8 calcium fluorescence;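 active = inhibition above its plate's threshold, mean inhibition of all tested compounds on the plate plus 3 SD, cut at about 37% in these data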;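 also: 0% = orexin A challenge wells and 100% = SB-334867-A antagonist wells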
# GPR7 antag conf: GPR7 receptor antagonists, confirmation, cell-based, fluorescence, single concentration; 52% of 2,400 active; shares compounds with GPR7 antag; GPR7-expressing cells, calcium fluorescence antagonist mode; inhibition, % at 4.4 µM; in the data active = inhibition above about 24%;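 also: stimulated with the GPR7 agonist NPW; 0% = agonist plus vehicle and 100% = vehicle alone without agonist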
# MCHR1 antag: MCHR1 antagonists in cells, counter-screen for GPR7 antagonist project, cell-based, fluorescence, human; shares compounds with GPR7 antag; MCHR1-expressing cells, fluorescence antagonist assay; inhibition, % at 4.4 µM; 62% of 2,400 active; in the data active = inhibition above about 22%;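 also: 0% = vehicle with agonist and 100% = vehicle without agonist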
# * = called active by the depositor; / = not tested or not shown.
SMILES,TAAR1 ag,OX1R antag-1,CHO parental Ca,TAAR1 antagonist,GPR7 antag,OX1R antag-2,GPR7 antag conf,MCHR1 antag
O=C(CSc1nccn1-c1ccccc1)Nc1ccc2c(c1)OCO2,1.9,17.9,4.8,6.1,28.1*,3.9,26.1*,23.6*
CCCC(=O)N(Cc1cc2cc(OC)ccc2[nH]c1=O)c1ccccc1OC,1.9,/,/,-12.9,/,/,/,/
O=C(Nc1ccc(Br)cc1)Nc1ccccc1F,16.4,26.4,5.3,12.3,28.2*,-5.6,59.1*,65.4*
Cc1ccc(-n2cccn2)c(CN2CCC(CO)(CCc3ccccc3)CC2)c1,4.1,/,/,-6.9,21.1*,/,32.0*,27.5*
Cc1cccc(C(=O)Nc2scc(-c3ccc(Br)cc3)c2C(=O)O)c1,5.1,17.4,-6.1,2.0,/,8.4,/,/
Cc1ccc2nccc(C(=O)N3CCCC(Nc4ccc(C)c(C)c4)C3)c2c1 (centres undefined),-0.2,37.5*,-30.9,-26.0,27.4*,26.6,-5.2,-8.6
O=S(=O)(c1ccc(OC(F)(F)F)cc1)N1CCC(O)(c2cccc(C(F)(F)F)c2)CC1,43.1*,5.5,14.4,36.3,39.1*,15.1,44.5*,45.5*
CSc1nsc(SC)c1C(=O)N1CCN(S(=O)(=O)c2ccc(C)cc2)C1C(C)C (centres undefined),9.3,31.0,-23.6,49.2*,26.8*,-17.2,16.6,45.7*
COC(=O)C1=C(C)N(Cc2cccc(C(F)(F)F)c2)C(=NCc2ccc3c(c2)OCO3)NC1c1ccccc1C(F)(F)F (centres undefined),4.0,/,/,-5.5,/,/,/,/
CCOC(=O)C1CCN(C(=O)COc2ccc(Br)cc2Br)CC1,11.6,16.2,-6.4,-4.5,0.7,-23.7,/,/
CCOc1ccc(-n2c(-c3ccccc3)c[n+]3c2CCCCC3)cc1,-0.6,6.3,2.9,4.9,28.6*,0.1,47.4*,44.8*
CCOc1ncccc1C(=O)Nc1ccc(OC)c(S(=O)(=O)N2CCCCC2)c1,3.3,12.6,-0.6,-18.9,-2.4,-32.1,/,/
Cc1ccc(-c2csc(NC(=O)C3CCN(S(=O)(=O)c4cccs4)CC3)n2)cc1,0.6,14.8,22.4,1.1,39.3*,6.3,43.4*,56.9*
O=C(Cc1n[nH]c(=O)c2ccccc12)OCC(=O)c1ccc(F)cc1,2.1,19.8,-9.8,-21.4,/,-24.9,/,/
Clc1ccc(-c2nnnn2-c2ccc(Cl)cc2)cc1,1.5,10.6,-8.8,-43.6,-9.7,-10.1,/,/
Cc1cccc(C)c1NC(=O)C(c1cccs1)N(Cc1ccco1)C(=O)Cn1nnc2ccccc21 (centres undefined),8.8,11.4,-20.5,18.6,6.9,-20.4,/,/
Cc1nc(CNC(=O)CC2C(=O)NCCN2Cc2ccc(F)cc2)cs1 (centres undefined),3.3,/,/,-18.9,-4.3,/,/,/
OCCN1CCN(CC(O)COc2ccc(Cl)cc2)CC1 (centres undefined),3.9,14.2,-1.4,-3.3,-7.0,-7.3,/,/
CCOc1cc(CNCCO)cc(Br)c1OCc1ccc(Cl)cc1Cl,11.2,-7.3,18.9,-4.4,42.2*,40.5*,68.1*,76.8*
CCc1nc2ccc(C(=O)N3CCN(c4ccc([N+](=O)[O-])cc4)CC3)cc2nc1CC,-1.9,15.5,-18.6,-4.6,29.4*,-33.1,23.9*,85.7*
CCOC(=O)C(NC(=O)Nc1ccc(Cl)cn1)(Oc1ccccc1)C(F)(F)F (centres undefined),7.2,21.4,-7.2,7.3,-7.7,-12.0,/,/
C[C@H]1[C@H](c2ccccc2)Oc2cccc(N3CCCC3)c2S(=O)(=O)N1Cc1cccc(F)c1,1.2,/,/,-25.4,/,/,/,/
C=CCN1[C@@H](CC(C)C)COc2cccc(NCCCN3CCOCC3)c2S1(=O)=O,5.9,/,/,1.4,/,/,/,/
O=C(NC(c1ccc(Cl)cc1)c1ccsc1)C1CCN(CCOc2ccc(Cl)cc2)CC1 (centres undefined),9.0,/,/,-11.1,/,/,/,/
N#C/C(=C\Nc1ccc2c(c1)OCCO2)c1nc(-c2ccccc2)cs1,6.7,9.0,-3.8,21.9,-4.7,-6.6,/,/
SMILES,TAAR1 ag,OX1R antag-1,CHO parental Ca,TAAR1 antagonist,GPR7 antag,OX1R antag-2,GPR7 antag conf,MCHR1 antag
COc1cc(NS(=O)(=O)c2ccc(C)cc2)c2ncccc2c1,5.4,24.1,23.5,0.5,-13.9,7.5,/,/
Cc1cc(C)c(S(=O)(=O)NCC2CCC(C(=O)NCCCN3CCOCC3)CC2)c(C)c1 (centres undefined),20.9,/,/,-13.5,21.7*,/,12.3,7.2
O=C(CN1CCOc2ccccc21)NC1CCCCCCC1,0.8,16.5,-5.3,2.6,25.3*,-19.3,7.4,4.6
O=C(NCc1ccccc1)C(CCc1ccccc1)n1c(=O)c(-c2ccccc2)nc2ccccc21 (centres undefined),0.3,/,/,-31.5,/,/,/,/
COc1ccc(Cl)cc1N(CC(=O)NC1CC2CCC1C2)S(=O)(=O)c1ccccc1 (centres undefined),-0.4,26.2,-15.9,-5.7,33.3*,-20.3,36.9*,62.3*
COC(=O)CC1(C(=O)OC)Oc2ccc(Br)cc2C(=O)N1c1cccc(Cl)c1Cl (centres undefined),3.0,10.4,-29.1,11.2,29.9*,-15.9,32.0*,53.3*
N/C(=N\c1nc2c(c(=O)[nH]1)CCCC2)Nc1ccccc1,9.2,11.3,-3.6,14.4,30.8*,-7.2,7.6,17.7
CCCCCOc1ccc(Cn2ccnc2)cc1[N+](=O)[O-],1.2,10.5,-7.7,16.0,21.1*,-22.3,37.0*,48.2*
Cc1noc(C)c1CSc1nc2ccccc2n1CCc1ccccc1,0.6,36.4,-19.0,-24.8,26.0*,19.6,-2.8,9.8
O=C(OC1CCN(c2ccc([N+](=O)[O-])cc2)CC1)c1ccccc1,5.0,26.3,3.0,13.8,29.4*,-4.7,47.3*,68.2*
CCOC(=O)C1(CC2CCCCO2)CCN(C2CCSCC2)CC1 (centres undefined),8.1,5.5,-11.3,-1.1,25.1*,-25.1,37.2*,22.7*
